Measured values gathered from unrelated publications.
Each line is one published result; the experiments were not run side by side.
AAK1: AP2-associated protein kinase 1 (AAK1, Homo sapiens, UniProt Q2M2I8)
USP51: Ubiquitin carboxyl-terminal hydrolase 51 (USP51, Homo sapiens, UniProt Q70EK9)
CASP3: Caspase-3 (CASP3, Homo sapiens, UniProt P42574)
GHSR: Growth hormone secretagogue receptor type 1 (GHSR, Homo sapiens, UniProt Q92847)

For `C#Cc1n[nH]c2c(-c3cn([C@@H](C)c4ccccc4)c(=O)[nH]c3=O)cc(F)cc12`, the inhibition was -0.1% (AAK1; enzyme activity; inhibitor; 0.1 µM).
The inhibition of `CC[C@H]1[C@@H]2C[C@H]3[C@@H]4N(C)c5ccccc5[C@]45C[C@@H]([C@H]2[C@H]5O)N3[C@@H]1O` is reported as 26% (USP51; enzyme activity; inhibitor; 5 µM).
For `C#Cc1n[nH]c2c(-c3cn([C@@H](C)c4ccccn4)c(=O)[nH]c3=O)cc(F)cc12`, the inhibition was 4.6% (AAK1; enzyme activity; inhibitor; 0.1 µM).
For `Cc1ncc(C)n2nc(/C=C/c3nc(N4CCCC4)cc(N4CCOCC4)n3)nc12`, the inhibition was 3% (Peroxisome proliferator-activated receptor gamma (PPARG, Homo sapiens, UniProt P37231); ligand displacement; 10 µM).
`COC1=CC(=O)O[C@@H](/C=C/c2ccccc2)C1` has an inhibition of 40% (USP51; enzyme activity; inhibitor; 5 µM).
For `CCOC(=O)c1ccc(OC(=O)CCCCCNC(=N)N)cc1`, the inhibition was 2% (CASP3; enzyme activity; inhibitor; 10 µM).
`C[C@H]1C(=O)O[C@@H]2CCN3CC=C(COC(=O)[C@](C)(O)[C@]1(C)O)[C@H]23` has an inhibition of 42% (USP51; enzyme activity; inhibitor; 5 µM).
For `c1ccc(C(NCCNC(c2ccccc2)c2ccccc2)c2ccccc2)cc1`, the inhibition was 86% (GHSR; cell-free assay; 10 µM).
For `COC(=O)C[C@](O)(CCC(C)(C)O)C(=O)O[C@@H]1C(OC)=C[C@]23CCCN2CCc2cc4c(cc2[C@H]13)OCO4`, the inhibition was 0% (USP51; enzyme activity; inhibitor; 5 µM).
`O=C(O[C@@H]1Cc2c(O)cc(O)cc2O[C@@H]1c1cc(O)c(O)c(O)c1-c1c([C@H]2Oc3cc(O)cc(O)c3C[C@H]2OC(=O)c2cc(O)c(O)c(O)c2)cc(O)c(O)c1O)c1cc(O)c(O)c(O)c1` has an inhibition of 25% (Tyrosine-protein phosphatase non-receptor type 22 (PTPN22, Homo sapiens, UniProt Q9Y2R2); enzyme activity; inhibitor; fluorescence; 10 µM).
For `C[C@H](C(=O)N[C@H]1COc2ccccc2[C@@H]1S(C)(=O)=O)c1ccc(F)cc1`, the inhibition was -1% (GHSR; cell-free assay; 10 µM).
For `O=C(Nc1cccnn1)N1CCN([C@@H]2CCOc3cc(C(F)(F)F)ccc32)CC1`, the inhibition was -13% (Melanin-concentrating hormone receptor 1 (MCHR1, Homo sapiens, UniProt Q99705); cell-free assay; 20 µM).
`CC(C)N1CCC[C@H]1CNC(=O)c1cn(C2CCCC2)c(=O)c2c1c1ccccc1n2C` gave an inhibition of -2% (Sodium- and chloride-dependent GABA transporter 1 (Slc6a1, Rattus norvegicus, UniProt P23978); ligand displacement; radioligand; 10 µM).
`CC[C@@]1(O)C(=O)OCc2c1cc1n(c2=O)Cc2cc3ccccc3nc2-1` has an inhibition of 0% (USP51; enzyme activity; inhibitor; 5 µM).
With `CC(=O)N[C@@H](CC(=O)O)C(=O)N[C@@H](CC(N)=O)C(=O)N[C@@H](CC(C)C)C(=O)N[C@H](C=O)CC(=O)O` the inhibition was 80% (CASP3; enzyme activity; inhibitor; 0.1 µM).
With `Cn1cc(-c2cc(F)cc(N3CCn4c(cc5c4CCCC5)C3=O)c2CO)cc(Nc2ccc(N3CCN(C4COC4)CC3)cn2)c1=O` the inhibition was 15% (Calcium/calmodulin-dependent protein kinase type IV (CAMK4, Homo sapiens, UniProt Q16566); enzyme activity; inhibitor; 0.1 µM).
